Compounds with a hit are over-represented: about 2% of the library has one in this group of screens.
T cruzi inh: inhibitors of intracellular T. cruzi growth, primary screen, luminescence, NIH3T3 host cells. T. cruzi beta-gal in NIH3T3, 90 h. inhibition, % (no concentration beside the values). 300,000 compounds, 1.4% hits. AID 1885, 2009;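 active = mean inhibition across valid replicates above about 55%, limit read from the data; inconclusive = mean below that limit but half or more replicates reach it; inactive = mean below it, under half of replicates reach it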;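 note: signal also drops with host cell toxicity which is not excluded here; 0% = plate median of DMSO wells and 100% = zero luminescence signal; higher percent means less beta-gal luminescence so fewer parasites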
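System: mouse NIH/3T3 fibroblasts infected with β-gal-expressing T. cruzi Tulahuen C4 / Input: NIH/3T3 cells, 5,000 per well / Buffer or medium: Low-serum DMEM with 2% FBS / Probe or stimulus: 5000 reporter trypomastigotes per well / Schedule: ≥90 h infection period, 3 h prior cell attachment / Measured by: GalScreen luminescence, 60 min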
HIF act: HIF pathway transcriptional activators, primary screen, cell-based, U2OS HRE-luciferase, luminescence. 300,000 compounds, 0.32% hits. AID 1910, 2009. U2OS HRE-luciferase reporter; normalized: DMSO 0%, desferrioxamine 100%. activation, % at 7.5 µM (by protocol);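 active = mean activation of at least 10% of the iron chelator positive control signal, with at least half of replicates also reaching 10%; inconclusive = mean and replicate majority disagree about reaching 10%; inactive = mean and most replicates under 10%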
ARNT TACC3 PPI: disruptors of ARNT/TACC3 protein interaction, primary screen, biochemical, AlphaScreen, single concentration; Transforming acidic coiled-coil-containing protein 3 (Homo sapiens), Q9Y6A5; AlphaScreen His-ARNT PAS-B/GST-TACC3 binding, luminescence; TACC3 fragment carries E629A point mutation; inhibition, % at 9.99 µM; 390,000 compounds, 0.66% hits; AID 623870, 2012;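 active = mean inhibition of replicates at least 50% and at least half of replicates each reaching 50%; inconclusive = half or more replicates reach 50% but mean below 50%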;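 note: 0% = complete ARNT plus TACC3 wells and 100% = ARNT alone without TACC3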
AI-2 QS modul: Vibrio harveyi AI-2 quorum sensing modulators, primary screen, JMH597 strain, luminescence/OD600 ratio; Vibrio harveyi JMH597 AI-2 luminescence/OD600 ratio, 9 h; stronger effect = lower value; strain lacks LuxN and CqsS sensors; 0 = neutral-control median; activity change, % at 7.5 µM; 300,000 compounds, 0.4% hits; in the data active = activity change below about -75%, passing the limit was not always enough; inconclusive = no clear call, values can overlap the other calls;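 note: luminescence divided by OD600 gain over 9 h not by final OD600 alone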
JMH597 growth rt: Vibrio harveyi growth inhibition, confirmation, counter-screen for AI-2 quorum sensing project, JMH597 strain, OD600 absorbance | shares compounds with AI-2 QS modul | 9 h; lacks LuxN and CqsS sensors | growth inhibition, % at 7.5 µM | 750 compounds, 1% hits;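 active = every replicate shows growth inhibition above 50%; inconclusive = at least half, but not all, replicates pass that cutoff; inactive = fewer than half of replicates pass it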
BB721 const-QS lum: luminescence inhibition in constitutive-on V. harveyi, confirmation, counter-screen for LuxS inhibitor project, strain BB721, luminescence readout. 750 compounds, 95% hits. inhibition, % at 7.5 µM. shares compounds with AI-2 QS modul. Vibrio harveyi BB721 luminescence, 9 h. AID 2727, 2010;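 active = inhibition above about 80% in every replicate, not just on average, limit read from the data; inconclusive = at least half of replicates past the limit, but not all; inactive = fewer than half of replicates past the limit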
BB721 growth rt: growth inhibition of V. harveyi BB721, confirmation, cytotoxicity control for AI-2 quorum sensing inhibitors, strain BB721, absorbance OD600; Vibrio harveyi BB721 growth, 9 h; 750 compounds, 3% hits; shares compounds with AI-2 QS modul; growth inhibition, % at 7.5 µM;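 active = every replicate shows growth inhibition above 50%; inconclusive = at least half but not all replicates above 50% inhibition; inactive = under half of replicates above 50% inhibition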
JMH597 AI-2 mod: Vibrio harveyi AI-2 signaling luminescence modulation – JMH597 strain, confirmation; shares compounds with AI-2 QS modul; inhibition, % at 7.5 µM; 750 compounds, 97% hits; Vibrio harveyi JMH597 AI-2 quorum sensing luminescence, 9 h; luxN and CqsS knockout, AI-2 only;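 active = every replicate shows more than 75% inhibition of signal versus neutral control wells; inconclusive = half to three quarters of replicates exceed 75% inhibition; inactive = fewer than half of replicates exceed 75% inhibition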
Numbers without * were called inactive; ? = inconclusive; · = no result shown.

SMILES | T cruzi inh | HIF act | ARNT TACC3 PPI | AI-2 QS modul | JMH597 growth rt | BB721 const-QS lum | BB721 growth rt | JMH597 AI-2 mod
O=C(NCc1cccnc1)c1sc2cc(Cl)ccc2c1Cl | 42 | 1 | 1 | 14 | · | · | · | ·
CN(C)S(=O)(=O)c1ccc(C(=O)OCn2nnc3ccccc3c2=O)cc1 | -6 | 0 | 4 | -89* | 28 | 96* | 37 | 97*
O=C(C[C@H]1CC[C@@H](NC(=O)c2cccc(F)c2)[C@H](CO)O1)Nc1nccs1 | · | · | -7 | · | · | · | · | ·
Cc1ccc(C)c2[nH]c(=O)c(CN(Cc3ccco3)C(=O)Nc3ccccc3)cc12 | 17 | 0 | -1 | 12 | · | · | · | ·
C[C@H]1CN([C@@H](C)CO)C(=O)c2cc(NS(=O)(=O)c3ccc(F)cc3)ccc2O[C@@H]1CN(C)Cc1ccc(-c2ccccc2)cc1 | · | · | 8 | · | · | · | · | ·
Cc1ccc(Cc2cnc(NC(=O)c3ccco3)s2)cc1 | -13 | 0 | -3 | -86* | 27 | 97* | ? | 98*
O=C(NC1CC1)C1=C[C@@H](C2CCCCC2)C[C@@H](OCCCCO)O1 | 7 | 0 | -8 | -13 | · | · | · | ·
O=C1c2cccc(NCCNCCO)c2C(=O)c2cccc(NCCNCCO)c21 | · | · | 47* | · | · | · | · | ·
Cc1ccccc1OCCNC(=O)c1ccc2ccccc2n1 | 6 | 4 | · | -78* | 24 | 91* | 7 | 94*
Cc1cccc(OCC(=O)Nc2ccc(S(=O)(=O)N3CCCC3)cc2)c1 | -19 | -1 | -6 | -97* | 9 | 99* | -3 | 100*
O=C(/C=C/c1ccccc1)NCc1ccc2c(c1)OCO2 | -1 | -2 | -4 | -94* | -2 | 98* | 2 | 98*
CCc1ccc(C(=O)NNC(=O)CN2C(=O)NC(CC)(c3ccccc3)C2=O)cc1 (stereo not given) | 0 | 1 | -2 | -83* | 5 | 88* | 8 | 94*
COc1ccc(NC(=O)CN(c2ccc(OC)c(Cl)c2)S(=O)(=O)c2ccccc2)cc1 | -7 | 0 | 2 | ? | 17 | -6 | 18 | -3
COC(=O)C1=C(C)NC(C)=C(C(=O)OC)C1c1cc2cc(C)ccc2[nH]c1=O | 14 | 1 | 1 | 32 | · | · | · | ·
CCNC(=O)C[C@@H]1CC[C@H](NC(=O)C2CC2)[C@H](CO)O1 | · | · | 15 | · | · | · | · | ·
Oc1ccc(C[C@@H]2CNC(=S)N2CCCCC2CCCCC2)cc1 | 33 | 3 | -2 | -92* | 1 | 92* | -20 | 96*
Cc1cc(=O)oc2cc(OCC3CC(c4ccccc4)=NO3)ccc12 (stereo not given) | -1 | 2 | -11 | -86* | 21 | 95* | 35 | 96*
Nc1ccc2nc(-c3ccccc3)[nH]c2c1 | -6 | 5 | -2 | 7 | · | · | · | ·
O=C(COc1ccc(Br)cc1)Nc1ccc(S(=O)(=O)Nc2ccccn2)cc1 | 4 | 0 | 0 | -87* | 12 | 94* | -21 | 98*
CCCC1(c2ccccc2)NC(=O)N(CC(=O)NCc2ccc(C)cc2)C1=O (stereo not given) | -8 | 0 | -4 | -91* | -6 | 89* | -13 | 94*
O=C(/C=C/c1ccc(Br)o1)NCc1ccccc1 | 13 | 0 | 9 | -90* | 13 | 97* | 19 | 97*
CCCOc1ccc(C(=O)NNC(=S)NC(=O)c2ccco2)cc1 | ? | 0 | 5 | ? | · | · | · | ·
c1ccc(-c2nc(N3CCCCCC3)nc(-n3ccnc3)n2)cc1 | 53 | -2 | · | 30 | · | · | · | ·
Cc1ccc2ccc(C(Nc3ccccn3)c3ccccc3)c(O)c2n1 (stereo not given) | 44 | 0 | 11 | 34 | · | · | · | ·
CCCC#Cc1cnc2c(c1)C(=O)N([C@H](C)CO)C[C@@H](C)[C@@H](CN(C)C(=O)Nc1c(C)noc1C)O2 | · | · | -5 | · | · | · | · | ·
SMILES | T cruzi inh | HIF act | ARNT TACC3 PPI | AI-2 QS modul | JMH597 growth rt | BB721 const-QS lum | BB721 growth rt | JMH597 AI-2 mod
O=C(Nc1cnn(Cc2ccc(Cl)cc2)c1)c1cccs1 | -2 | 0 | -3 | -89* | 26 | 96* | -9 | 97*
CC1(C)C([N+](=O)[O-])C(c2ccc(F)cc2)NC(c2ccc(F)cc2)C1[N+](=O)[O-] (stereo not given) | 9 | -1 | -12 | 9 | · | · | · | ·
CCOC(=O)c1sc(NC(=O)COC(=O)c2ccco2)nc1C | 3 | 0 | -2 | -89* | 10 | 97* | -5 | 98*
O=C(N/N=C/c1c(O)ccc2ccccc12)Nc1ccccc1 | 2 | 0 | · | -2 | · | · | · | ·
O=C1CCCC(=O)N1c1ccc(Oc2ccc(Cl)cc2)cc1 | -2 | 3 | -15 | -84* | -18 | 89* | -38 | 92*
CC(C)c1ccc(NC(=O)COc2nncc3ccccc23)cc1 | -1 | 0 | 12 | -96* | 47 | 99* | ? | 100*
Cc1ccc(O)c(CNc2nccs2)c1 | -1 | 0 | · | -39 | · | · | · | ·
C[C@H]1CN([C@@H](C)CO)C(=O)c2cc(-c3ccncc3)cnc2O[C@@H]1CN(C)S(=O)(=O)c1ccccc1 | · | · | 12 | · | · | · | · | ·
Nc1nc(NCc2ccccc2)nc(-c2ccccc2)n1 | 2 | 0 | 9 | -82* | -25 | 87* | -37 | 92*
Cc1ccc(O)c(/C=N/NC(=O)Cc2ccc(Cl)cc2)c1 | -1 | -1 | -9 | -93* | 31 | 99* | 33 | 99*
CCCNC(=O)NC[C@@H]1[C@H](c2ccc(C3=CCCC3)cc2)[C@@H](CO)N1C(=O)CC | · | · | 1 | · | · | · | · | ·
CC(=O)n1c(-c2ccccc2)c(CO)c2ccccc21 | -1 | 0 | 0 | -1 | · | · | · | ·
O=C(COc1ccccc1)N/N=C/c1sc(=O)n(Cc2cccc(C(=O)O)c2)c1Cl | -3 | 0 | 3 | 21 | · | · | · | ·
O=C(CSc1nncs1)Nc1ccc(S(=O)(=O)N2CCCC2)cc1 | -14 | -2 | 1 | -83* | 0 | 93* | 19 | 95*
O=C1COc2ccc(C(=O)COC(=O)/C=C/c3ccc(Br)o3)cc2N1 | -8 | 0 | 4 | -96* | 12 | 99* | 1 | 99*
COc1ccc(CNC(=O)Nc2ccccc2)cc1 | 2 | 2 | 1 | -88* | 5 | 95* | 22 | 96*
